Here are results for two compounds from article PMC6034581 (Neoplasia (New York, N.Y.), 2018).

Structures are written as SMILES.

In one data set the test system is C4-2 cells. The experiment in a line: MTS cell proliferation assay of in vitro cytotoxicity. As to conditions: Homo sapiens, C4-2, 72 h, read-out: half minimal inhibitory concentration (IC50). Format: cell-based. A digest of the protocol: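 AR-positive human prostate cancer C4-2 cells exposed for 72 hours to individual flavonoids or to a defined three-flavonoid mixture (molar ratio 1:1:2) across graded concentrations. Viability read by MTS cell proliferation assay; IC50 taken from the dose-effect curves. Data represent three or more independent experiments.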

A short description of data set [1]: Pharmacokinetics and bioavailability of ProFine ingredients. Format: in vivo, Sprague-Dawley rats. As to conditions: ProFine 100 mg/kg oral gavage, rat plasma.
In a further data set the test system is rats. As to conditions: cited from earlier work.
In a further data set the test system is humans. As to conditions: up to 1000 mg daily for several months; cited from earlier work.

For `O=c1cc(-c2ccc(O)c(O)c2)oc2cc(O)cc(O)c12` [luteolin], the IC50 in the data set on C4-2 cells was found to be 114 µM. For the same compound, the maximum plasma concentration in data set [1] was 0.44 µM. Also, the “acute oral toxicity (LD50)” value with rats is over 5000 mg/kg.

As for `O=c1c(O)c(-c2ccc(O)c(O)c2)oc2cc(O)cc(O)c12` [quercetin], in the data set on humans, the “adverse effects of human daily intakes” value was “no adverse effects”.
